Compound activity as filed in PubChem.
The list is not random: actives were taken first. Their share in the collection is about 0.72%.
hIAP block: human IAP inhibition; purified IAP, CDP-Star luminescence, 30 min; P09923; inhibition, % at 10 µM; 0.12% of 330,000 active;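 active means inhibition reaching a set limit with compound at 10 µM in the primary screen, cut at about 35% in these data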
Target sequence (P09923 whole entry, looked up): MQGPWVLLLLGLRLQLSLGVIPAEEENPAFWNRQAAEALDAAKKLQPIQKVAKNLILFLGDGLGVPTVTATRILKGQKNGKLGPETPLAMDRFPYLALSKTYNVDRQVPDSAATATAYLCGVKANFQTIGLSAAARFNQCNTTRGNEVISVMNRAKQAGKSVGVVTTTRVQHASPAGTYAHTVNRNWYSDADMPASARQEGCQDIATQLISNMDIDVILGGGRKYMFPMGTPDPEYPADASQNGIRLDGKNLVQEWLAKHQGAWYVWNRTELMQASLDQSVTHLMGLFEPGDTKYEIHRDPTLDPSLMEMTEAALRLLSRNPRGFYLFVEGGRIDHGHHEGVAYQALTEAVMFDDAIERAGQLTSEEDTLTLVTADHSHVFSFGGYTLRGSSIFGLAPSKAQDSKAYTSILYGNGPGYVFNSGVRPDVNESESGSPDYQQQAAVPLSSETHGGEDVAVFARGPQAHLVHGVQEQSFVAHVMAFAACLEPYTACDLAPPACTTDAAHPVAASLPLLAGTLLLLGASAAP
bIAP inhibitor: intestinal alkaline phosphatase (bovine) inhibition; purified bovine IAP, CDP-star luminescence, 30 min; inhibition, % at 20 µM; 190,000 tested, under 10 active; AID 1019;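 active means over 50% inhibition of intestinal alkaline phosphatase at 20 µM in the single-dose screen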
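System: Purified bovine intestinal alkaline phosphatase (IAP) enzyme | Input: IAP diluted 1/65,000,000 in the well | Also added: CDP-star chemiluminescent phosphatase substrate, 30 µM final | Dosing: 20 µM single dose | Times: Enzyme reaction for 30 min at room temperature | Detection: Luminescence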
bIAP activator: intestinal alkaline phosphatase (bovine) activation; purified bovine IAP, CDP-star luminescence, 30 min; stronger effect = higher value; fold of DMSO-control signal, blank-subtracted; activation factor at 20 µM; 0.17% of 200,000 active;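 active means activation factor of 2 or more at 20 µM, a signal rise over negative controls twice the positive control's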
mIAP block: blocks mouse intestinal alkaline phosphatase. purified mouse IAP, CDP-Star luminescence, 30 min. inhibition, % at 10 µM. 0.2% of 330,000 active. AID 2806;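 active means inhibition of at least 40% at 10 µM in the primary screen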
mIAP activ: mouse IAP activation; 0.24% of 330,000 active; activation factor at 10 µM; muIAP, CDP-Star luminescence, 30 min; stronger effect = higher value; 1 = vehicle-only enzyme signal, 0 = enzyme-free wells; AID 2805;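 active means activation factor of at least 2 at 20 µM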
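Assay system: mouse IAP enzyme / Compound: DMSO-dissolved test compounds / Timing: 30 min, room temperature / Measured by: luminescence from enzymatic CDP-Star hydrolysis / Control set: DMSO-only wells, enzyme-free buffer wells as negative control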
hIAP act: increases human intestinal alkaline phosphatase activity | AID 2524 | activation factor at 10 µM | P09923 | 0.16% of 330,000 active | purified human IAP, CDP-Star luminescence, 30 min; stronger effect = higher value; 1 = vehicle-only enzyme, 0 = enzyme-free background;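 active means activation factor of the enzyme at least 2-fold when tested at 20 µM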
hIAP act conf: human IAP activation confirmation; shares compounds with hIAP act; purified IAP, CDP-Star luminescence, 30 min; stronger effect = lower value; activation (%Activity, negative = activation), % at 8.3 µM; 10% of 880 active;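 active means at least twofold enzyme activation in any of six single-dose repeats, which the averaged readout prints as negative percent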
mIAP inh confirm: mouse IAP inhibition confirmation | shares compounds with mIAP block | purified mouse IAP, CDP-Star luminescence, 30 min | inhibition, % at 10 µM | 4.7% of 11,000 active | AID 434971;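 active means inhibition of at least 40% at 10 µM in either of the two replicates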
Large screens that a line does not name were inactive (follow-up assays come after a bar, where shown).

CC(C)Cc1nnc(NC(=O)CCC(=O)N2CCC3(CC2)OCCO3)s1	hIAP act 2.3 (no result: bIAP inhibitor, bIAP activator) | hIAP act conf inactive
CC1=C2[C@H]3OC(=O)[C@@H](C)[C@@H]3CC[C@@]2(C)C=CC1=O	none (no result: bIAP inhibitor, bIAP activator)
CC(C)N(Cc1ccco1)/N=C/c1c(O)n(Cc2ccccc2)c(=O)[nH]c1=O	none (no result: bIAP inhibitor, bIAP activator)
Nc1nonc1C(=O)N/N=C/c1ccc([N+](=O)[O-])o1	mIAP block 55 | mIAP inh confirm 72
N#CC(c1ccccc1)N1CCOCC1 (centres undefined)	none (no result: bIAP inhibitor, bIAP activator)
COC(=O)C1=C(c2c(C)noc2C)C[C@@H]2CC[C@H]1N2C(=O)NCc1ccc(C(F)(F)F)cc1	none (no result: bIAP inhibitor, bIAP activator)
Cc1ccc(CN2C3CCCC2CC(NC(=O)Nc2cccc(F)c2)C3)cc1 (centres undefined)	bIAP activator 6.7, mIAP activ 11, hIAP act 2.2 | hIAP act conf inactive | mIAP inh confirm inactive
Nc1ncc([N+](=O)[O-])s1	mIAP block 42.9 (no result: bIAP inhibitor, bIAP activator)
CCN1C(=O)C(=Cc2ccc(C)s2)C(=O)N(CC)C1=S	none
COC(=O)C1=C(c2ccc(OC(F)(F)F)cc2)C[C@@H]2CC[C@H]1N2C(=O)NCCOc1ccc(OC)cc1	none (no result: bIAP inhibitor, bIAP activator)
COc1ccc(OC)c(N2C(=O)NC(=O)/C(=C\c3ccc([N+](=O)[O-])s3)C2=O)c1	none
O=C1NC(=S)NC(=O)C1=Cc1ccc(Br)s1	mIAP block 60.2 (no result: bIAP inhibitor, bIAP activator) | mIAP inh confirm 75.8
Cc1cccc(OCCn2cccc2/C=C2/C(=O)NC(=O)N(Cc3ccco3)C2=O)c1	mIAP block 40 (no result: bIAP inhibitor, bIAP activator) | mIAP inh confirm 57
Cc1ccc(C(O)(C(=O)NNC(=O)CN2CCN(C)CC2)c2ccc(C)cc2)cc1	none
O=C1NC(=O)N(Cc2ccc(F)cc2)C(=O)/C1=C\C=C\c1ccco1	mIAP block 58.9 (no result: bIAP inhibitor, bIAP activator) | mIAP inh confirm 61.2
CC(C)(C)c1cc(C=C(C#N)C#N)cc(C(C)(C)C)c1O	none (no result: bIAP inhibitor, bIAP activator)
COc1ccc2c(c1O)C13CCN(C)C(C2)C1CCC(=O)C3 (centres undefined)	none (no result: bIAP inhibitor, bIAP activator)
O=C1NC(=O)N(c2ccccc2)C(=O)/C1=C\c1ccc([N+](=O)[O-])s1	mIAP block 41.1 (no result: bIAP inhibitor, bIAP activator) | mIAP inh confirm 53.1
O=C1NC(=O)N(Cc2ccccc2)C(=O)/C1=C\c1ccco1	none
Cc1ccc(-c2nc(N3CCOCC3)s[n+]2-c2ccccc2)cc1	none (no result: hIAP block, mIAP block, mIAP activ, hIAP act)
COc1ccc(N2C(=O)NC(=O)/C(=C\c3ccc([N+](=O)[O-])s3)C2=O)cc1	none
NS(=O)(=O)c1ccc(-c2ccc(C=C3C(=O)NC(=S)NC3=O)o2)cc1	mIAP block 78.1 (no result: bIAP inhibitor, bIAP activator) | mIAP inh confirm 72.1
C#C[C@]1(O)CCC2C3CCC4=C/C(=N/OCC(=O)NC(C)C(=O)NC(CCSC)C(=O)O)CC[C@]4(C)C3CC[C@@]21C (some centres undefined)	none (no result: bIAP inhibitor, bIAP activator)
COc1cc(OC)c([C@H]2C=C(C)[C@H]3C[C@@H]2C3(C)C)c(OC)c1	none (no result: bIAP inhibitor, bIAP activator)
CN(C)c1ccc(/C=C2/C(=O)NC(=O)N(Cc3ccco3)C2=O)cc1	mIAP block 48 | mIAP inh confirm 48
O=C1NC(=O)N(c2ccccc2)C(=O)/C1=C\c1ccc([N+](=O)[O-])o1	mIAP block 46.8 (no result: bIAP inhibitor, bIAP activator) | mIAP inh confirm 59.1
Cc1ccc(N2C(=O)/C(=C/c3ccc(CN(CCC#N)S(C)(=O)=O)o3)C(=O)NC2=S)cc1	mIAP block 47 | mIAP inh confirm 44
O=C1NC(=O)N(c2cccc(Cl)c2)C(=O)/C1=C\c1ccc(Sc2nc3ccccc3[nH]2)o1	mIAP block 46 | mIAP inh confirm 50
COC(=O)C1=C(c2ccccc2OCc2ccccc2)C[C@@H]2CC[C@H]1N2C(=O)NCc1ccc(Br)cc1	none (no result: bIAP inhibitor, bIAP activator)
CN(C)c1nc(-c2ccccc2)[n+](C)s1	hIAP block 42 | hIAP act conf inactive
COC(=O)Cn1cc(/C=C2\C(=O)NC(=O)N(c3ccccc3)C2=O)c2ccccc21	hIAP block 36.8 (no result: bIAP inhibitor, bIAP activator) | hIAP act conf inactive
Cc1ccc(CN2C3CCCC2CC(NC(=S)NCc2ccccc2)C3)cc1 (centres undefined)	bIAP activator 4.2, mIAP activ 4.53 | mIAP inh confirm inactive
O=[N+]([O-])c1cc(S(=O)(=O)c2ccc(O)c([N+](=O)[O-])c2)ccc1O	mIAP block 63 | mIAP inh confirm 53
CC(=O)c1ccc(OCC(=O)N2CCCC(N(C)Cc3ccccc3)C2)cc1 (centres undefined)	none (no result: bIAP inhibitor, bIAP activator)
